# According to ChEMBL document CHEMBL1926589, “2-Anilinonicotinyl linked 2-aminobenzothiazoles and [1,2,4]triazolo[1,5-b] [1,2,4]benzothiadiazine conjugates as potential mitochondrial apoptotic inducers” (Bioorg Med Chem, 2011):
# Calls of active or inactive are those of the source. No cut-off for these calls is given here.
# Key:
# SiHa [1] = assay: Growth inhibition of human SiHa cells at 10 uM by sulforhodamine B assay; format: functional; conditions: read-out: GI
# Procedure, shortened: (§1)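 Single-dose 10 µM screen by sulforhodamine B assay, reported as percent inhibition of cell proliferation. Cells grown in medium with 10% heat-inactivated FBS at 37 °C, 5% CO2, and treated at about 70% confluence or in log phase. Compounds dissolved in DMSO; controls received vehicle (<0.5% v/v).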
# HL-60 [2] = assay: Induction of apoptosis in human HL60 cells assessed as non-viable necrotic cells at 1 uM after 24 hrs using Annexin V-FITC and propidium iodide staining by flow cytometry relative to control; format: functional
# Procedure, shortened: (§2)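 HL-60 cells (1 x 10^5 per 1.5 mL) treated 24 h, washed twice in PBS and stained in binding buffer with annexin V-FITC and PI. Flow cytometry with FITC in FL-1 (530 nm) and PI in FL-2 (585 nm), using quadrant statistics: lower right taken as apoptotic, upper right as post-apoptotic necrotic. Representative of three independent experiments.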
# A549 = assay: Growth inhibition of human A549 cells at 10 uM by sulforhodamine B assay; format: functional; conditions: read-out: GI; procedure, shortened: as §1
# CV-1 = assay: Growth inhibition of african green monkey CV1 cells after 48 hrs by MTT assay; format: cell-based; conditions: Chlorocebus aethiops, CV-1, 48 h
# DU-145 = assay: Growth inhibition of human DU145 cells at 10 uM by sulforhodamine B assay; format: functional; conditions: read-out: GI; procedure, shortened: as §1
# HL-60 [3] = assay: Induction of apoptosis in human HL60 cells assessed as DNA ladder formation at 1 uM after 24 hrs by agarose gel electrophoresis; format: functional, cell-based
# Procedure, shortened: (§3)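 Cells treated 24 h, then 2 x 10^6 cells lysed (Triton X-100 buffer, pH 8.0) with RNase at 37 °C for 90 min and proteinase-K at 50 °C for 1 h. DNA phenol/chloroform-extracted and ethanol-precipitated, then run on 1.8% agarose at 50 V for 1.5 h in TAE. Ladders viewed under UV.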
# SiHa [4] = assay: Growth inhibition of human SiHa cells after 48 hrs by MTT assay; format: functional, cell-based
# HL-60 [5] = assay: Cell cycle arrest in human HL60 cells assessed as accumulation at G1 phase at 1 uM after 24 hrs using propidium iodide staining by flow cytometry; format: functional, cell-based
# Procedure, shortened: (§4)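 HL-60 cells (1 x 10^5 per 1.5 mL) treated 24 h, then fixed in 70% cold ethanol at −20 °C overnight. RNase digestion (400 µg/ml) at 37 °C for 45 min, then propidium iodide (10 µg/ml) for 30 min. Flow cytometry on 10,000 events, FL2-A vs FL2-W, with doublet discrimination. Sub-G0 (hypodiploid) peak taken as apoptotic cells. Mean ± SD of three independent experiments.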
# IMR-32 = assay: Growth inhibition of human IMR32 cells at 10 uM by sulforhodamine B assay; format: functional; conditions: read-out: GI; procedure, shortened: as §1
# HL-60 [6] = assay: Cell cycle arrest in human HL60 cells assessed as accumulation at S phase at 1 uM after 24 hrs using propidium iodide staining by flow cytometry; format: functional, cell-based; procedure, shortened: as §4
# HL-60 [7] = assay: Induction of apoptosis in human HL60 cells assessed as caspase9 activation using LEHD-AMC as substrate at 1 uM after 24 hrs by fluorimetry relative to control; format: functional
# Procedure, shortened: (§5)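 HL-60 cells (2 x 10^6) treated 24 h, washed and lysed. Caspase-3, -8 and -9 activities in lysates measured fluorometrically with a commercial caspase fluorescent assay kit. Two independent experiments, each in duplicate.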
# SiHa [8] = assay: Induction of apoptosis in human SiHa cells assessed as DNA ladder formation at 10 uM after 24 hrs by agarose gel electrophoresis; format: functional, cell-based; procedure, shortened: as §3
# HL-60 [9] = assay: Inhibition of NF-kappaB expression in human HL60 cells at 1 uM after 24 hrs by Western blotting; format: functional, cell-based
# Procedure, shortened: (§6)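 HL-60 cells treated 24 h and lysed in RIPA buffer on ice; protein measured by Bradford against a BSA standard. 50 µg resolved by SDS-PAGE and transferred to PVDF, blocked in 5% milk/TBST, then primary antibodies 1:1000 for 2 h and HRP secondary 1:1000 for 1 h. ECL detection with β-actin as loading control; bands quantified by densitometry.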
# HL-60 [10] = assay: Induction of apoptosis in human HL60 cells assessed as late apoptotic cells at 1 uM after 24 hrs using Annexin V-FITC and propidium iodide staining by flow cytometry relative to control; format: functional; procedure, shortened: as §2
# HCT-15 = assay: Growth inhibition of human HCT15 cells at 10 uM by sulforhodamine B assay; format: functional; conditions: read-out: GI; procedure, shortened: as §1
# HL-60 [11] = assay: Cell cycle arrest in human HL60 cells assessed as accumulation at sub-G0 phase measuring DNA damage at 1 uM after 24 hrs using propidium iodide staining by flow cytometry (reference value: 1%); format: functional; procedure, shortened: as §4
# HL-60 [12] = assay: Induction of apoptosis in human HL60 cells assessed as caspase8 activation using IETD-AFC as substrate at 1 uM after 24 hrs by fluorimetry relative to control; format: functional; procedure, shortened: as §5
# HEp-2 = assay: Growth inhibition of human Hep2 cells at 10 uM by sulforhodamine B assay; format: functional; conditions: read-out: GI; procedure, shortened: as §1
# HL-60 [13] = assay: Growth inhibition of human HL60 cells after 48 hrs by MTT assay; format: functional, cell-based; conditions: HL-60, 48 h
# HL-60 [14] = assay: Induction of apoptosis in human HL60 cells assessed as PARP cleavage at 1 uM after 24 hrs by Western blotting; format: functional, cell-based; procedure, shortened: as §6
# SW-620 = assay: Growth inhibition of human SW620 cells at 10 uM by sulforhodamine B assay; format: functional; conditions: read-out: GI; procedure, shortened: as §1
# HL-60 [15] = assay: Induction of apoptosis in human HL60 cells assessed as caspase3 activation using DEVD-AFC as substrate at 1 uM after 24 hrs by fluorimetry relative to control; format: functional; procedure, shortened: as §5
# HL-60 [16] = assay: Inhibition of Bcl-2 expression in human HL60 cells at 1 uM after 24 hrs by Western blotting; format: functional, cell-based; procedure, shortened: as §6
# [17] = Growth inhibition of human 502713 cells at 10 uM by sulforhodamine B assay; format: functional; conditions: read-out: GI; procedure, shortened: as §1
# HL-60 [18] = assay: Inhibition of survivin expression in human HL60 cells at 1 uM after 24 hrs by Western blotting; format: functional, cell-based; procedure, shortened: as §6
# HL-60 [19] = assay: Cell cycle arrest in human HL60 cells assessed as accumulation at G2/M phase at 1 uM after 24 hrs using propidium iodide staining by flow cytometry; format: functional, cell-based; procedure, shortened: as §4
# OVCAR-5 = assay: Growth inhibition of human OVCAR5 cells at 10 uM by sulforhodamine B assay; format: functional; conditions: read-out: GI; procedure, shortened: as §1
# HL-60 [20] = assay: Induction of apoptosis in human HL60 cells assessed as early apoptotic cells at 1 uM after 24 hrs using Annexin V-FITC and propidium iodide staining by flow cytometry relative to control; format: functional; procedure, shortened: as §2
# HeLa = assay: Induction of apoptosis in human HeLa cells assessed as DNA ladder formation at 10 uM after 24 hrs by agarose gel electrophoresis; format: functional, cell-based; procedure, shortened: as §3
# HL-60 [21] = assay: Induction of apoptosis in human HL60 cells assessed as decrease in mitochondrial membrane potential at 1 uM after 24 hrs using rhodamine 123 staining by flow cytometry; format: functional
# Procedure, shortened: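 HL-60 cells (1 x 10^5 per 1.5 mL) treated 24 h, then stained with rhodamine-123 (5 µg/mL final) for 1 h. Washed, and propidium iodide (5 µg/mL) added just before reading. FL-1 fluorescence from 10,000 events; percentage of low Rh-123 cells taken as loss of membrane potential. Mean ± SD, n=3.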
# HL-60 [22] = assay: Induction of apoptosis in human HL60 cells assessed as increase of reactive oxygen species level at 1 uM after 24 hrs using DCFH-DA fluorescent dye based flow cytometric analysis relative to control; format: functional
# Procedure, shortened: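 HL-60 cells (1 x 10^5 per 1.5 mL) treated 24 h, then loaded with 10 µM H2DCFDA for 30 min at 37 °C. Washed twice in PBS and read in FL-1 (530 nm). Percentage of DCF-positive cells determined; mean ± SD of three experiments.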
# HL-60 [23] = assay: Induction of NO production in human HL60 cells at 1 uM after 24 hrs using DAF-2DA fluorescent dye based flow cytometric analysis; format: functional, cell-based
# Procedure, shortened: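 HL-60 cells (1 x 10^5 per 1.5 mL) preloaded 30 min with 10 µM DAF-2-DA before treatment. After 24 h exposure, cells were washed and read by flow cytometry in FL-1 as NO-positive population. Mean ± SD of three independent experiments.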
# HL-60 [24] = assay: Induction of apoptosis in human HL60 cells assessed as DNA ladder formation at 10 uM after 24 hrs by agarose gel electrophoresis; format: functional, cell-based; procedure, shortened: as §3
# SK-N-SH = assay: Growth inhibition of human SK-N-SH cells at 10 uM by sulforhodamine B assay; format: functional; conditions: read-out: GI; procedure, shortened: as §1
# HL-60 [25] = assay: Inhibition of HSP-90 expression in human HL60 cells at 1 uM after 24 hrs by Western blotting; format: functional, cell-based; procedure, shortened: as §6
# [26] = Therapeutic ratio of IC50 for african green monkey CV1 cells to IC50 for human HL60 cells; format: ADME, cell-based, HL-60; conditions: CV1 cells and HL60 cells, read-out: Ratio IC50
smiles,measurement,setting,value
O=C(Nc1nc2ccc([N+](=O)[O-])cc2s1)c1cccnc1Nc1ccc(F)cc1,inhibition of growth at 10 µM,SiHa [1],23%
same,Activity,HL-60 [2],45%
same,inhibition of growth at 10 µM,A549,18%
same,IC50,CV-1,15 µM
same,inhibition of growth at 10 µM,DU-145,51%
same,Activity,HL-60 [3],Active
same,IC50,SiHa [4],7 µM
same,Activity,HL-60 [5],inactive
same,inhibition of growth at 10 µM,IMR-32,33%
same,Activity,HL-60 [6],inactive
same,Activity,HL-60 [7],inactive
same,Activity,SiHa [8],inactive
same,inhibition,HL-60 [9],inactive
same,Activity,HL-60 [10],5%
same,inhibition of growth at 10 µM,HCT-15,55%
same,Activity,HL-60 [11],60%
same,Activity,HL-60 [12],inactive
same,inhibition of growth at 10 µM,HEp-2,52%
same,IC50,HL-60 [13],0.3 µM
same,Activity,HL-60 [14],Active
same,inhibition of growth at 10 µM,SW-620,67%
same,Activity,HL-60 [15],inactive
same,inhibition,HL-60 [16],inactive
same,inhibition of growth at 10 µM,[17],66%
same,inhibition,HL-60 [18],Active
same,Activity,HL-60 [19],inactive
same,inhibition of growth at 10 µM,OVCAR-5,53%
same,Activity,HL-60 [20],9%
same,Activity,HeLa,inactive
same,Activity,HL-60 [21],Active
same,Activity,HL-60 [22],16%
same,Activity,HL-60 [23],inactive
same,Activity,HL-60 [24],Active
same,inhibition of growth at 10 µM,SK-N-SH,63%
same,inhibition,HL-60 [25],Active
same,selectivity ratio,[26],50
